Source: article PMC9051925 (RSC Advances, 2020)

Experiments:
L02 cells = experiment: MTT assay for H2O2-treated L02 cells; type: cell-based; conditions: Homo sapiens, L02, read-out: L02 cell viability after H2O2
Summary of the method: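 Cells were grown in RPMI-1640 with 10% FBS at 37 °C, 5% CO2. PC12 cells were seeded at 5 × 10^5 cells per mL and incubated 16 h; L02 cells at 1 × 10^5 cells per mL, 24 h. Test compound (final 10 μM, from 20 mM DMSO stock) or DMSO was added for 0.5 h. Then 10 μL H2O2 (1 mM in medium) or medium was added for 2 h, followed by MTT for 4 h.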

[1] = DPPH˙ radical scavenging assay; conditions: read-out: DPPH˙ scavenging activity (EC50); 37 °C 30 min, OD 540 nm; mean ± SD
Summary of the method: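 Assay mixtures were 50 μL DPPH˙ working solution in ethanol plus 50 μL test compound in DMSO (sample solutions 0.02–20 mM). Ethanol replaced DPPH˙ in sample-control and blank wells. Mixtures were incubated at 37 °C for 30 min and read at OD 540 nm, in triplicate. Scavenging rate was calculated by formula. EC50 was derived by nonlinear regression from three independent experiments.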

EC50 [1] [µM]	Structure (SMILES)	viability at 10 µM (L02 cells) [%]
50 ± 10	O=C(O)c1cc(O)c(O)c(O)c1 [GA, gallic acid]	37.8
230 ± 90	O=C1O[C@H]([C@@H](O)CO)C(O)=C1O [VC, vitamin C]	–
